From PubChem
MBD2 DNA inh: inhibitors of MBD2 binding to methylated DNA, primary screen, biochemical, TR-FRET, DNA-binding domain, human | AID 686964, 2013 | Methyl-CpG-binding domain protein 2 (Homo sapiens), Q9UBB5 | inhibition, % at 4.4 µM | MBD2 binding to methylated oligonucleotide | 0.31% of 370,000 active; in the data active = inhibition above about 13%
Target sequence (Q9UBB5 whole entry, looked up, the tested form may be a part): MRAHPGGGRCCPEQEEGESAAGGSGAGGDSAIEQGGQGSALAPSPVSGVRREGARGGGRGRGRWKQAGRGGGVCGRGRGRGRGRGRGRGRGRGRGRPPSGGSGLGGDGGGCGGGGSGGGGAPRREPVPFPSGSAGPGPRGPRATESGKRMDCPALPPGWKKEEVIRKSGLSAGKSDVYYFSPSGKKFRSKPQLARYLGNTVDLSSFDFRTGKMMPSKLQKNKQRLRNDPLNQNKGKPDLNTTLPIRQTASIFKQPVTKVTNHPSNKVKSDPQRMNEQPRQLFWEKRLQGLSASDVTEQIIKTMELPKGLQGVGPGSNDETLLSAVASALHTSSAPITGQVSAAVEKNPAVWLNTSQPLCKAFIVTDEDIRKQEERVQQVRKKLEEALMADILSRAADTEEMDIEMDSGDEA
LEDGF integ inh: blockers of LEDGF/p75-dependent integrase strand transfer – biochemical, TR-FRET, high throughput, primary screen; TR-FRET IN-LEDGF/p75 DNA integration, Eu/Cy5; 0.64% of 370,000 active; HIV-1 integrase (with human LEDGF/p75); AID 743269, 2014; inhibition, % at 3.7 µM;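 active = inhibition above the screen-wide mean plus 3 SD, cut at about 13% in these data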;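 note: signal is the Cy5 over europium emission ratio at 671 and 618 nm; 0% = plate median of compound wells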
TDP2 absorb: human TDP2 enzyme inhibitors, primary screen, biochemical, epi absorbance, recombinant enzyme | Tyrosyl-DNA phosphodiesterase 2 (Homo sapiens), O95551 | T5PNP hydrolysis, p-nitrophenol absorbance 415 nm | inhibition, % at 12.8 µM | 0.34% of 370,000 active;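 active = inhibition above the mean of all tested compounds plus 3 SD, set per campaign, cut at about 25% in these data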;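 note: 0% = DMSO with enzyme and 100% = buffer with substrate but no TDP2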
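Material: recombinant human TDP2; quantity: TDP2 enzyme at 120 nM final; medium: Tris-HCl pH 7.5 with MgCl2; compound: single concentration, 12.8 µM nominal, with 1% DMSO; incubation: 2 h enzyme incubation at 37 °C; signal: epi absorbance; measure: percent inhibition; benchmarks: high control without enzyme, low control DMSO plus TDP2; repeats: singlicate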
PRMT1 inh: PRMT1 methyltransferase inhibitors, primary screen, biochemical, fluorescence polarization | AID 652257, 2013 | Protein arginine N-methyltransferase 1 (Homo sapiens), Q99873 | recombinant PRMT1, activity-based probe fluorescence polarization | 1.3% of 370,000 active | inhibition, % at 2.79 µM;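 active = inhibition above about 21% made by adding two undisclosed values, limit read from the data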
SIAE primary: human SIAE inhibitors, primary screen, biochemical, fluorescence polarization, FP-Rh probe, 1536-well HTS | 0.69% of 370,000 active | inhibition, % at 9.66 µM | SIAE FP-Rh probe binding | Sialate O-acetylesterase (Homo sapiens), Q9HAT2;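 active = inhibition above a cutoff: mean of compounds within the control limits plus 3 SD of those, cut at about 17% in these data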;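 note: 0% = plate median of compound wells and 100% = probe without SIAE protein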
UHRF1 MBD2 ctr: UHRF1 methylated DNA binding inhibitors, primary screen, counter-screen for MBD2 inhibitor project, biochemical, TR-FRET, human UHRF1, single concentration; E3 ubiquitin-protein ligase UHRF1 (Homo sapiens), Q96T88; UHRF1 binding to methylated oligo; inhibition, % at 4.4 µM; 0.75% of 370,000 active; AID 687016, 2013; in the data active = inhibition above about 21%;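 note: UHRF1 SRA domain binding a hemimethylated CpG hairpin DNA probe; 0% = median of test compound wells and 100% = reference inhibitor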
UHRF1 ctr MBD2: UHRF1 methylated DNA binding inhibitors, counter-screen for MBD2 inhibitor project, biochemical, TR-FRET, human UHRF1; UHRF1 binding to methylated oligonucleotide; 25% of 1,000 active; shares compounds with MBD2 DNA inh; inhibition, % at 4.4 µM; in the data active = inhibition above about 21%;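 note: UHRF1 SRA domain binding a labeled hemimethylated CpG hairpin DNA; 0% = vehicle only and 100% = reference inhibitor with vehicle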
MBD2 confirm: inhibitors of MBD2 binding to methylated DNA, confirmation, biochemical, TR-FRET, DNA-binding domain, human | shares compounds with MBD2 DNA inh | TR-FRET MBD2-DBD binding to methylated oligonucleotide | inhibition, % at 4.4 µM | 26% of 1,000 active | AID 720531, 2013
TDP2 inh conf: human TDP2 enzyme inhibitors, retest, confirmation, biochemical, epi absorbance, recombinant enzyme; shares compounds with TDP2 absorb; absorbance read-out; inhibition, % at 12.8 µM; 22% of 1,100 active; AID 743263, 2014; in the data active = inhibition above about 25%;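 note: 0% = vehicle with enzyme and 100% = no enzyme buffer only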
IN multimer act: HIV-1 IN multimer formation enhancers, counter-screen for LEDGF/p75 integration inhibitor project, biochemical, TR-FRET | shares compounds with LEDGF integ inh | TR-FRET HIV-1 integrase multimerization | activation, % at 7.7 µM | 17% of 2,000 active | AID 1053131, 2014; in the data active = activation above about 8.9%
TRFRET interf: TR-FRET optical interference artefacts, confirmation, artefact control for LEDGF/p75-dependent integration inhibitor project, biochemical, HIV-1 IN multimerization | shares compounds with LEDGF integ inh | TR-FRET optical interference counterscreen | inhibition, % at 7.7 µM | 2,000 tested, under 10 active | AID 1053135, 2014;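 active = inhibition above the mean over all tested compounds plus 3 SD, which no compound reached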;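 note: 0% = integrase with antibodies and DMSO and 100% = antibodies without integrase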
LEDGF integ conf: inhibitors of HIV-1 IN-LEDGF/p75 DNA integration, confirmation, biochemical, TR-FRET; TR-FRET LEDGF/p75-dependent HIV-1 integration; AID 1053136, 2014; inhibition, % at 3.7 µM; shares compounds with LEDGF integ inh; 36% of 2,000 active
SIAE confirm: human SIAE inhibitors, retest, confirmation, biochemical, fluorescence polarization, FP-Rh probe, triplicate. shares compounds with SIAE primary. SIAE FP-Rh activity-based probe. inhibition, % at 9.66 µM. 13% of 2,300 active;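 active = mean inhibition of the replicates above the hit cutoff set in the primary screen, cut at about 17% in these data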;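 note: 0% = SIAE with DMSO and probe and 100% = probe without SIAE; inhibitors lower polarization as more probe stays unbound to SIAE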
* hit, by the source's call; nt = no result shown. Most compounds without a hit are left out; they make up all but 3.3% or so of the library. Cut-off read from the data, not from the text of the source, unless noted: active = inhibition above about 14%; inactive = the rest.

SMILES	MBD2 DNA inh	LEDGF integ inh	TDP2 absorb	PRMT1 inh	SIAE primary	UHRF1 MBD2 ctr	TDP2 inh conf	others
Cc1cc(Br)cc2c1NC(=O)C2(c1c(C)n(C)n(-c2ccccc2)c1=O)c1c(C)n(C)n(-c2ccccc2)c1=O	4.1	-3.1	-1.7	3.8	1.1	-0.3	nt
Cc1ccc(NC2=CC(=O)C(=O)c3ccccc32)cc1	-10.5	22.9*	69.7*	1.3	8.7	-7.3	38.5*	IN multimer act=9.0*;TRFRET interf=-31.9;LEDGF integ conf=39.5*
COc1ccc2[nH]c(C)c(CCNC(=S)Nc3ccccc3C)c2c1	-3.2	4.2	-5.2	-3.4	3.4	-0.8	nt
COc1ccc(-c2ccc(S(=O)(=O)n3nc(OC(=O)c4cccs4)cc3N)cc2)cc1	-5.4	1.5	-2.9	-5.6	-14.3	-0.2	nt
Cc1ccccc1N1CCN(C(=O)[C@@H]2CCCN2C2=NS(=O)(=O)c3ccccc32)CC1	-0.4	0.9	6.6	1.1	0.3	6.5	nt
CCc1cc(/C(Cc2csc(C)n2)=N/O)c(O)cc1O	13.8*	-5.1	0.2	-0.8	19.2*	14.3	nt	UHRF1 ctr MBD2=7.7;MBD2 confirm=1.2;SIAE confirm=14.2
Cn1c(O)c(C=Nc2ccc(N3CCOCC3)cc2)c(=O)n(C)c1=S	-1.8	2.3	-6.8	-0.7	-0.2	-4.4	nt
Cc1ccc(C)n1/N=C1/NC(=O)CS1	39.0*	58.4*	23.6	8.5	5.3	75.9*	nt	UHRF1 ctr MBD2=48.5*;MBD2 confirm=16.6*;IN multimer act=3.0;TRFRET interf=-14.9;LEDGF integ conf=65.7*
O=C(CCS(=O)(=O)c1ccc(Br)cc1)N1CCN(c2ccc(F)cc2)CC1	25.7*	19.3*	3.1	2.7	-1.2	72.8*	nt	UHRF1 ctr MBD2=8.8;MBD2 confirm=2.4;IN multimer act=-5.3;TRFRET interf=19.0;LEDGF integ conf=9.6
CN(CC(=O)Nc1ccccc1Cl)C(=O)COC(=O)c1ccc([N+](=O)[O-])s1	-1.7	10.0	29.6*	-0.2	10.6	-2.1	18.9
O=C(CN1C(=O)NC2(CCCC2)C1=O)Nc1cccc(Cl)c1Cl	-0.1	0.2	-3.2	-9.3	0.8	-0.2	nt
O=S(=O)(O)c1cc(O)c2cc(Nc3ccccc3)ccc2c1	26.3*	16.3*	13.7	nt	18.4*	32.5*	nt	UHRF1 ctr MBD2=31.1*;MBD2 confirm=14.1*;IN multimer act=40.6*;TRFRET interf=-145.4;LEDGF integ conf=43.6*;SIAE confirm=43.2*
O=C1/C(=C/C=C/c2ccco2)SC(=S)N1c1ccc(O)cc1	41.5*	75.8*	26.0*	25.0*	8.6	86.6*	13.6	UHRF1 ctr MBD2=19.7;MBD2 confirm=6.3;IN multimer act=18.8*;TRFRET interf=-67.0;LEDGF integ conf=73.3*
